Bioassay records (PubChem BioAssay)
DENV2 CPE rescue – protects cells from dengue virus 2 cytopathic effect; DENV2-infected cells, cytopathic effect rescue, plate reader; CPE inhibition, % at 9.99 µM; actives 1.7% (n = 350,000); in the data active = CPE inhibition above about 20%, passing the limit was not always enough; tested in BHK-21 cells;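 note: 0% = median of neutral control wells and 100% = median of positive control wells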
ERAP1 HTS inh – inhibitors of human ERAP1 aminopeptidase; Q9NZ08; recombinant ERAP1, Leu-AMC fluorescence, 60 min; inhibition, % at 10.7 µM; actives 0.15% (n = 340,000); AID 652197;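 active = mean replicate inhibition of at least 30%, or all replicates individually reaching that 30% level; inactive = mean below 30% and not every replicate reaching it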;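 note: 0% = neutral control wells and 100% = L-leucinethiol positive control wells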
F508del corr – correctors of CFTR F508del function in bronchial epithelial cells. CFBE cells, YFP halide quenching; stimulated with forskolin plus potentiator P3; % fluorescence drop versus neutral controls. actives 0.36% (n = 350,000). activity (quench increase), % at 7.58 µM;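 active = mean added fluorescence quench of at least 8% versus neutral control, with both replicates also reaching 8%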;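 note: cells transiently co-express mutant CFTR-F508del with the halide-sensitive YFP; corrector assay measuring rescue of mutant channel to the surface after 24 h compound exposure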
E-sel inducer – E-selectin induction on HUVECs; HUVEC E-selectin immunofluorescence imaging; normalized: neutral wells 0, TNF-alpha wells 100; activation, % at 7.58 µM; actives 0.37% (n = 260,000);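 active = mean E-selectin-positive cell signal at least 10% of the positive control, reached in at least 60% of replicates, without over 20% cell loss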
Target sequence (P16581 whole entry, looked up): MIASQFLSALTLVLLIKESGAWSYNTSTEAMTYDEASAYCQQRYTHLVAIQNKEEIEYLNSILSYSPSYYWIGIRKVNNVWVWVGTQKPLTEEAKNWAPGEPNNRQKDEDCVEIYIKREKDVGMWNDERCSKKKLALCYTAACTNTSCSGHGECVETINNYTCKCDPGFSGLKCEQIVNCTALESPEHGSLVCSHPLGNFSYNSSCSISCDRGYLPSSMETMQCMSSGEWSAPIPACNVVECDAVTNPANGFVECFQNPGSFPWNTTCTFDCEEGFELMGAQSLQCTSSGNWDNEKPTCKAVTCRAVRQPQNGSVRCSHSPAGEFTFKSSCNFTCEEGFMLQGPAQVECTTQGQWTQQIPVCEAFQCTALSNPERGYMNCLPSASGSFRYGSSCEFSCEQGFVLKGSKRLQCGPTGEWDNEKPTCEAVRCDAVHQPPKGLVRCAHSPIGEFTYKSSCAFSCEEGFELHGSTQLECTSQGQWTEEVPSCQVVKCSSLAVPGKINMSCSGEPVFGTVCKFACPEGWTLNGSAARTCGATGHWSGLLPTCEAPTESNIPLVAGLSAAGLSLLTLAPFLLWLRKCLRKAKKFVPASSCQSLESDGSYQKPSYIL
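material = human umbilical vein endothelial cells (HUVEC), E-selectin induction | quantity = 3,000 cells/well | medium = EGM-2 growth medium on 0.1% gelatin-coated wells | technique = immunofluorescence imaging | read-out basis = % PE-positive cells | control set = TNF-alpha positive control, DMSO neutral control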
FGF22 binding – binders of recombinant human FGF22 by thermal shift; activity (Tm shift, normalised), % at 9.99 µM; actives 1.5% (n = 340,000); Q9HCT0; SYPRO orange fluorescence; percent of sucrose octasulfate shift, DMSO zero;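 active = mean Tm shift, scaled 0 neutral to 100 positive control, at about 1.3% or above, every replicate too, limit read from the data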
Starred values were filed as active, the others as inactive; / = not tested or not shown; ! = a repeat was not active. Only some compounds are listed: those with a hit (about 3.7% of all), similar ones and a draw of the others.

SMILES	DENV2 CPE rescue	ERAP1 HTS inh	F508del corr	E-sel inducer	FGF22 binding
CCOC(=O)N1CCC(C(=O)NNC(=O)c2ccc(Cl)cc2Cl)CC1	45.3*	-0.8	-1.7	/	-0.4
C[C@@H]1CN([C@@H](C)CO)C(=O)Cc2cc(NC(=O)C3CCCCC3)ccc2O[C@@H]1CN(C)C	6.8	3.5	-2.3	-0.3	-0.2
CCCC(=O)Nc1ccc2c(c1)C(=O)N(C)[C@@H]1CC[C@@H](CC(=O)NCc3ccccc3F)O[C@@H]1CO2	1.5	/	-1.5	0.1	0.0
O=C1CCN(CCCN2CCC(=O)NC2=S)C(=S)N1	0.4	3.6	-1.1	0.0	43.7*
COc1cc(C2CC(=O)N(c3ccc(C)cc3)C(=O)C2)cc(OC)c1OC	3.7	-3.0	10.2*	/	-0.1
C[C@]12CC[C@H](OC(=O)CCC(=O)O)CC1=CCC1C2CC[C@@]2(C)C1CC[C@@H]2N (stereo partly drawn)	-9.5	-1.5	1.8	-0.2	43.5*
Cc1noc(C)c1NC(=O)N(C)C[C@@H]1Oc2c(NC(=O)Nc3ccc4c(c3)OCO4)cccc2C(=O)N([C@H](C)CO)C[C@@H]1C	-3.7	-2.9	0.5	0.1	0.6
O=C1CN(C(=O)COC(=O)/C=C/c2ccc(S(=O)(=O)N3CCOCC3)cc2)c2ccccc2N1	-1.1	-2.2	0.1	-1.3	42.2
Nc1[nH]c(C(=O)c2ccc(Br)cc2)c(-c2ccc(Br)cc2)c1C(=O)NCc1ccc(-c2ccccc2)cc1	1.8	1.0	-5.1	-0.1	/
O=C(c1ccc2c(c1)OCO2)N1CCCCN2[C@H](CO)[C@@H](c3ccc(-c4ccccc4)cc3)[C@@H]2C1	26.9*	-0.5	1.1	-0.8	0.6
C=CCON/C(CCC)=C1\C(=O)C(C(=O)OC)C(C)(C)CC1=NC (stereo not drawn)	4.3	-6.5	-0.7	-0.5	44.1*
CCn1c2ccccc2c2cc(/C=N/NC(=O)c3ccc(O)cc3)ccc21	7.5	-3.7	-0.1	/	0.6
C[C@@H]1CN([C@H](C)CO)S(=O)(=O)c2ccc(C#CCN(C)C)cc2O[C@@H]1CN(C)CC1CC1	-6.0	0.9	-1.8	0.4	-0.3
C[C@H](CO)N1C[C@H](C)[C@H](CN(C)C(=O)C2CCCCC2)Oc2cc(C3=CCCCC3)ccc2S1(=O)=O	-5.4	0.0	2.0	-0.1	-0.5
O=C(C[C@@H]1CC[C@@H]2[C@H](COC[C@@H](O)CN2C(=O)Nc2ccccc2)O1)NCCc1ccncc1	2.8	-0.1	-1.5	0.1	-0.2
CNC(=O)c1c(NC(=O)c2ccc(S(=O)(=O)N(C)c3ccccc3)cc2)sc2c1CCN(C(C)C)C2	96.1*	-1.4	4.9	-0.1	0.0
O=C(NCC1CCCO1)C(=O)N/N=C/c1ccccc1C(=O)O (stereo not drawn)	-1.2	-4.3	0.6	-0.7	43.1*
COc1ccc(/C=C2\SC(=O)N(CC(=O)Nc3cccnc3)C2=O)cc1OC	22.7*	-3.0	/	/	-0.1
CCN1C(=O)[C@@H]2[C@@H]3CN(S(=O)(=O)c4ccc(C)cc4)[C@@H](c4ccccc4F)[C@@H]3C(=O)C[C@@H]2C1=O	20.8*	6.6	-0.7	4.2	40.3
CCS(=O)(=O)N1CCC2(CC1)CN(C(=O)c1ccc(F)cc1)[C@@H](CO)c1c2c2ccc(OC)cc2n1C	24.2*	-0.5	3.4	1.4	-0.1
COc1ccc(CN(C)C[C@@H]2Oc3ccc(NC(=O)CCC(F)(F)F)cc3CC(=O)N([C@H](C)CO)C[C@@H]2C)cc1	2.3	-1.4	1.3	3.0	/
CS(=O)(=O)Nc1ccc2c(c1)[C@@H]1C[C@H](CC(=O)NC3CCCCC3)O[C@@H](CO)[C@@H]1O2	-0.1	0.0	1.4	-0.1	-0.3
COc1ccc(C(=O)NC(=S)N(C)C2CCCCC2)cc1Br	59.3*	2.2	1.5	-0.3	-0.3
CN(C)C(=O)C[C@H]1CC[C@@H]2[C@H](COC[C@H](O)CN2CC2CCCC2)O1	-2.8	0.0	1.2	0.1	0.4
COCCN(C[C@@H]1[C@H](c2ccccc2)[C@@H](CO)N1C(C)=O)C(=O)c1ccncc1	-8.7	-6.5	3.3	0.0	-0.3
SMILES	DENV2 CPE rescue	ERAP1 HTS inh	F508del corr	E-sel inducer	FGF22 binding
COc1ccc(N=N/C(=C\O)C(=O)c2ccco2)cc1	-0.5	4.3	2.4	/	43.3*
CCCNC(=O)[C@@H]1[C@@H](CO)[C@@H]2Cn3c(ccc(-c4ccccc4OC)c3=O)[C@@H]2N1C(=O)CC	-2.9	-0.4	-2.4	-0.1	0.1
CNC(=O)C[C@H]1CC[C@H]2[C@H](COc3ccc(NC(=O)C(C)C)cc3C(=O)N2C)O1	3.8	/	-0.2	0.0	0.1
Cc1cc(C)nc(/N=C(\N)Nc2ccc(S(=O)(=O)Nc3nccc(C)n3)cc2)n1	0.8	-5.5	-1.8	/	43.1*
O=C(Cc1cccnc1)N[C@@H]1CC[C@@H](CCn2cc(Cc3ccccc3)nn2)O[C@H]1CO	5.1	1.9	4.3	-0.4	-0.1
O=C(c1cccnc1)N1N=C(C2CC2)CC1(O)C(F)(F)F (stereo not drawn)	-8.2	-1.5	-0.9	/	44.1*
C=CCC[C@@H](Cc1ccc(F)cc1)C(=O)OCCNC(=O)[C@@H](CC=C)CC(=O)N[C@@H](CO)Cc1ccccc1	-7.2	/	-2.6	-6.0	0.1
CSc1ncc(C(C)=O)c(C)n1	-0.7	-1.1	0.4	/	2.5*
CCCc1cc(=O)[nH]c(SCc2nc3ccc([N+](=O)[O-])cc3[nH]2)n1	-2.8	-3.3	0.4	0.1	43.3*
COc1ccc(S(=O)(=O)N(C)C[C@@H]2Oc3ccc(NC(=O)Cn4cnnn4)cc3C(=O)N([C@H](C)CO)C[C@H]2C)cc1	5.8	-3.5	2.1	0.0	-0.3
Cc1noc(C)c1NC(=O)Nc1ccc2c(c1)C(=O)N([C@@H](C)CO)C[C@@H](C)[C@H](CN(C)C(=O)Nc1c(C)noc1C)OCCCC[C@H](C)O2	9.6	-3.8	0.7	-0.3	0.2
C[C@@H]1CCCCO[C@@H](CN(C)Cc2ccc3c(c2)OCO3)[C@@H](C)CN([C@H](C)CO)C(=O)c2cc(NC(=O)NC3CCCCC3)ccc2O1	-0.6	2.3	1.0	-0.1	0.1
Cc1ccc(S(=O)(=O)Nc2ccc3c(c2)CC(=O)N([C@@H](C)CO)C[C@@H](C)[C@H](CN(C)C(=O)Nc2ccccc2)O3)cc1	-0.4	1.6	-2.1	/	-0.5
O=C(O)C[C@@H]1C[C@H]2c3cc(NC(=O)Nc4ccc(F)cc4)ccc3O[C@H]2[C@H](CO)O1	3.2	0.7	-3.4	-0.2	0.2
CCSc1nnc(N2C(=O)C(O)=C(C(=O)c3ccco3)C2c2cccc(OC)c2)s1 (stereo not drawn)	0.7	14.1	9.3*	/	0.0
CCc1ccc(C(=O)COC(=O)C(CCSC)NC(=O)c2ccccc2)cc1 (stereo not drawn)	-0.2	0.7	-0.7	/	43.5*
CCC(CO)Oc1cc(NCc2cccc(F)c2)c2ncn(C(C)C)c2c1 (stereo not drawn)	117.6*	/	-0.6	0.0	-0.7
